In brackets after ≈: the same amount, converted by molar mass.
Assays:
[1] = species on record: Homo sapiens; test: Selectivity ratio of IC50 for human recombinant CYP11B1 to IC50 for human recombinant CYP11B2
[2] = molecular target: T1, Cytochrome P450 11B2, mitochondrial (Homo sapiens, UniProt P19099); test: Inhibition of human recombinant CYP11B2 using 11-deoxycorticosterone as substrate after 2 hrs by scintillation proximity assay
T1 sequence (P19099 whole entry): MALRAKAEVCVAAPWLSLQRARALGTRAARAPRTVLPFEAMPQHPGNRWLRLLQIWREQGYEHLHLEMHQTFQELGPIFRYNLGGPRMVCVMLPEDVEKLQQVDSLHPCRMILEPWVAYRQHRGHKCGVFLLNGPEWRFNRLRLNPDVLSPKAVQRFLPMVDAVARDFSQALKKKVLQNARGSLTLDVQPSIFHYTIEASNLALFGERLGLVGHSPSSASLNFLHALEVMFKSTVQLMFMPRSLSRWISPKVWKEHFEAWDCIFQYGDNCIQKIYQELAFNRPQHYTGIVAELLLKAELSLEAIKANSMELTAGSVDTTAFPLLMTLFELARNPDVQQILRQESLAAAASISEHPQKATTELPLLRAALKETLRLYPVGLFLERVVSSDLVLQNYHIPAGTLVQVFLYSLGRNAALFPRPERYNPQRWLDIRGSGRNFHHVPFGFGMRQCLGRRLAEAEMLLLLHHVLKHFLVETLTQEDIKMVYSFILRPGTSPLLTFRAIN

[3] = molecular target: T2, CYP19 (aromatase) (Homo sapiens, UniProt P11511); test: Inhibition of human CYP19 at 10 uM preincubated for 10 mins with NADPH followed by protein addition measured after 90 mins by fluorometric analysis
T2 sequence (P11511 whole entry): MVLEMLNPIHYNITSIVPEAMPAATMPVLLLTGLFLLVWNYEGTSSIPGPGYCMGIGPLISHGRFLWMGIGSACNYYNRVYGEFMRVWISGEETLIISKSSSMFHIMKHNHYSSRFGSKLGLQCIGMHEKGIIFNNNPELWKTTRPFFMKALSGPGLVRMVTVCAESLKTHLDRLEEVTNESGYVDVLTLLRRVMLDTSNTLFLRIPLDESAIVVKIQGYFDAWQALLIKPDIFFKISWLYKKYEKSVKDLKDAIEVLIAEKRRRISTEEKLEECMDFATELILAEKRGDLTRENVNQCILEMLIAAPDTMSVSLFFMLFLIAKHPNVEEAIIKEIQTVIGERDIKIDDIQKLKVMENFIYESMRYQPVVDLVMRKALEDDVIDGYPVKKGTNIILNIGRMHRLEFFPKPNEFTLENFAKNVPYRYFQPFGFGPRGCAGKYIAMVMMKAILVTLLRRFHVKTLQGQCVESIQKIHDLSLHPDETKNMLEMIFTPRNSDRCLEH

[4] = Half life in human liver microsomes after 30 mins by LC/MS/MS analysis; type: ADME
[5] = molecular target: T1, Cytochrome P450 11B2, mitochondrial; test: Inhibition of CYP11B2 in human […] cells assessed as decrease in […] aldosterone secretion after 24 hrs by RIA; type: cell-based
[6] = Half life in rat liver microsomes after 30 mins by LC/MS/MS analysis; type: ADME
[7] = molecular target: T3, Cytochrome P450 11B2, mitochondrial (Rattus norvegicus, UniProt P30099); test: Inhibition of recombinant rat CYP11B2 using 11-deoxycorticosterone as substrate after 2 hrs by scintillation proximity assay
T3 sequence (P30099 whole entry): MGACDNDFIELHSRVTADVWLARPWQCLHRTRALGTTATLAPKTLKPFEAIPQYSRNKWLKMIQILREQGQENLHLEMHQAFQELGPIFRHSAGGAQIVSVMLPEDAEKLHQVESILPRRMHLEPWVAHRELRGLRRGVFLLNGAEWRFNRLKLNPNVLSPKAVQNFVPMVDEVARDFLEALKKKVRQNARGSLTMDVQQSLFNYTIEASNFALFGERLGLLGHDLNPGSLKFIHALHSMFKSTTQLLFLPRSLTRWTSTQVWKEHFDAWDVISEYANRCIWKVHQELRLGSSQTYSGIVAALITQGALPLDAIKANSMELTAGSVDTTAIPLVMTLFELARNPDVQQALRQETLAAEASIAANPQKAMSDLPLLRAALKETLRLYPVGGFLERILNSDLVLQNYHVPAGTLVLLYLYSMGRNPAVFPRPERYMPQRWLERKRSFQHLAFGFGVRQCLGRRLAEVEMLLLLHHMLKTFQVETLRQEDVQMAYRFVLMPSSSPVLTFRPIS

[8] = molecular target: T4, Amine oxidase [flavin-containing] A (Homo sapiens, UniProt P21397); test: Inhibition of MAO-A (unknown origin)
T4 sequence (P21397 whole entry): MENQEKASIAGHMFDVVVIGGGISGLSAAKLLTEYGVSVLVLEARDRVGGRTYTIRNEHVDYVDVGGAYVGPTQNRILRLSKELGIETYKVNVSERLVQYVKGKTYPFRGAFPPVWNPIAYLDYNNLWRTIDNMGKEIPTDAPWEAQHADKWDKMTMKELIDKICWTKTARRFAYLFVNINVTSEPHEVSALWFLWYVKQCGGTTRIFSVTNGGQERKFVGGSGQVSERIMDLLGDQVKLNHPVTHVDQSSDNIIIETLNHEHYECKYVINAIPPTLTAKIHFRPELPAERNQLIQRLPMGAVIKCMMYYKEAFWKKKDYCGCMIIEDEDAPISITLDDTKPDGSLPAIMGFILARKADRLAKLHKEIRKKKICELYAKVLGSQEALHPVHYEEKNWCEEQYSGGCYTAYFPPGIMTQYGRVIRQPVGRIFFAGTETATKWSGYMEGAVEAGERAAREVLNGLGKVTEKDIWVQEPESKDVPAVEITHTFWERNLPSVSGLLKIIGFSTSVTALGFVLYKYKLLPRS

[9] = Inhibition of CYP11B2 in cynomolgus monkey adrenal homogenates assessed as inhibition of aldosterone secretion; type: tissue-based, Macaca fascicularis
Outline: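 Cynomolgus monkey adrenal homogenates, with 11-DOC as substrate; aldosterone secretion inhibition determined as IC50.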

[10] = species on record: Macaca fascicularis; test: Selectivity ratio of IC50 for cynomolgus monkey CYP11B1 to IC50 for cynomolgus monkey CYP11B2
Outline: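 Adrenal homogenates from cynomolgus monkey (Macaca fascicularis) served as the enzyme source, with 11-DOC as substrate. CYP11B2 activity was read as aldosterone production and CYP11B1 activity as cortisol production. The value is the CYP11B1 IC50 divided by the CYP11B2 IC50.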

[11] = Equilibrium solubility of the compound in buffer at pH 6.8; type: physicochemical
Outline: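 Equilibrium solubility measured in buffer at pH 6.8.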

[12] = Clearance in continuous angiotensin-2 infusion Sprague-Dawley rat model at 3 mg/kg, po and 1 mg/kg, iv; type: ADME, organism-based; settings: in vivo
[13] = AUC (0 to 24 hrs) in Sprague-Dawley rat at 1 mg/kg, po; settings: in vivo
[14] = Oral bioavailability in continuous angiotensin 2 infusion Sprague-Dawley rat model at 3 mg/kg; type: ADME, organism-based; settings: in vivo
Outline: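 Male Sprague Dawley rats, 200–300 g. IV: 0.3 mg/1 mL/kg (free base) slow injection via jugular vein, n=2. Oral gavage at 1 mg/5 mL/kg or 3 mg/5 mL/kg in solution, n=3. Jugular catheter blood at 5 min (iv only), 0.25–8 h into EDTA; plasma after protein precipitation with acetonitrile containing internal standard, HPLC-MS; noncompartmental parameters.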

[15] = Half life in continuous angiotensin 2 infusion Sprague-Dawley rat model at 3 mg/kg, po and 1 mg/kg, iv; type: ADME, organism-based; settings: in vivo

Question: What does the source list for `Cn1c(-c2cccnc2)c(C#N)c2ccc(Cl)cc21`?
Answer: Ratio IC50 [1]: 43; IC50 [2]: 2.5 nM; inhibition at 1.5 h, 10 µM [3]: 47%; half-life [4]: 259 min; IC50 [5]: 4 nM; half-life [6]: 47 min; IC50 [7]: 8000 nM; IC50 [8]: 210 nM

Question: What does the source list for `CN(C)S(=O)(=O)Oc1cncc(-c2c(C#N)c3ccccc3n2C)c1`?
Answer: Ratio IC50 [1]: 103; IC50 [2]: 2 nM; inhibition at 1.5 h, 10 µM [3]: 27%; half-life [4]: 3 min; IC50 [5]: 39 nM; half-life [6]: 1 min; IC50 [7]: 2000 nM; IC50 [8]: > 10000 nM

Question: Which IC50 [5] does the source give for `CCS(=O)(=O)Nc1cncc(-c2c(C#N)c3ccccc3n2C)c1` here?
Answer: Its IC50 is 380 nM.

Question: For `Cn1c(-c2cccnc2)c(C#N)c2ccccc21`, which Ratio IC50 [1] is on record?
Answer: The Ratio IC50 was 56.

Question: What about the IC50 [2] of the same compound?
Answer: The IC50 was 11 nM.

Question: And the IC50 [9]?
Answer: Its IC50 is 9 nM.

Question: What about the inhibition at 1.5 h, 10 µM [3] of the same compound?
Answer: The inhibition at 1.5 h, 10 µM was 58%.

Question: What about the half-life [4] of the same compound?
Answer: Its half-life is 10 min.

Question: And the IC50 [5]?
Answer: Its IC50 is 90 nM.

Question: What about the half-life [6] of the same compound?
Answer: The half-life was 30 min.

Question: What about the Ratio IC50 [10] of the same compound?
Answer: Its Ratio IC50 is 396.

Question: And the IC50 [7]?
Answer: Its IC50 is 10900 nM.

Question: With `CCS(=O)(=O)NCc1cncc(-c2cc3cnc(Cl)cc3n2C)c1` as the compound, how does the Ratio IC50 [1] read?
Answer: Its Ratio IC50 is 21.

Question: And the IC50 [2]?
Answer: The IC50 was 22 nM.

Question: And the IC50 [5]?
Answer: Its IC50 is 169 nM.

Question: What does the source list for `Cc1c(-c2cccnc2)[nH]c2ccccc12`?
Answer: Ratio IC50 [1]: 27; IC50 [2]: 3 nM; inhibition at 1.5 h, 10 µM [3]: 94%; IC50 [5]: 21 nM; IC50 [7]: 3900 nM

Question: What does the source list for `Cc1c(-c2cccnc2)n(C)c2ccccc12`?
Answer: Ratio IC50 [1]: 38; IC50 [2]: 1.4 nM; inhibition at 1.5 h, 10 µM [3]: 91%; half-life [4]: 12 min; IC50 [5]: 9 nM; half-life [6]: 5 min

Question: Which results are given for `CCS(=O)(=O)Nc1cncc(-c2c(C#N)c3ccc(Cl)cc3n2C)c1`?
Answer: Ratio IC50 [1]: 43; IC50 [2]: 11 nM; inhibition at 1.5 h, 10 µM [3]: 15%; half-life [4]: > 400 min; IC50 [5]: 13 nM; half-life [6]: 176 min; Ratio IC50 [10]: 636; IC50 [7]: 53100 nM; inhibition (INH) ([8]; human): Not Active

Question: Which solubility thermodynamic [11] does the source give for `CCS(=O)(=O)NCc1cncc(-c2cc3ccc(Cl)nc3n2C)c1` here?
Answer: The solubility thermodynamic was 450 µM (≈ 164 µg/mL).

Question: What about the clearance [12] of the same compound?
Answer: Its clearance is 68 mL/min/kg.

Question: And the Ratio IC50 [1]?
Answer: Its Ratio IC50 is 86.

Question: And the AUC(0-t) at 24 h [13]?
Answer: The AUC(0-t) at 24 h was 0.75 µM·h.

Question: And the bioavailability [14]?
Answer: The bioavailability was 100%.

Question: What about the IC50 [2] of the same compound?
Answer: Its IC50 is 1.1 nM.

Question: And the IC50 [9]?
Answer: The IC50 was 6 nM.

Question: What about the inhibition at 1.5 h, 10 µM [3] of the same compound?
Answer: The inhibition at 1.5 h, 10 µM was 11%.

Question: What about the half-life [4] of the same compound?
Answer: The half-life was 21 min.

Question: And the IC50 [5]?
Answer: The IC50 was 7 nM.

Question: And the half-life [6]?
Answer: Its half-life is 40 min.

Question: What about the Ratio IC50 [10] of the same compound?
Answer: The Ratio IC50 was 99.

Question: What about the half-life [15] of the same compound?
Answer: The half-life was 24 min.

Reference: ChEMBL document CHEMBL3745671, “Discovery of N-[5-(6-Chloro-3-cyano-1-methyl-1H-indol-2-yl)-pyridin-3-ylmethyl]-ethanesulfonamide, a Cortisol-Sparing CYP11B2 Inhibitor that Lowers Aldosterone in Human Subjects” (J Med Chem, 2015)
